Source: PMC8612216 (Proceedings of the National Academy of Sciences of the …, 2021)

Key:
NFP = molecular target: T1, NFP (Medicago truncatula, UniProt Q0GXS4); test: MST steady-state binding to fluorescently labeled NFP; settings: ligand 0.6 to 20,000 nM, NFP 12.5 to 50 nM
T1 sequence (Q0GXS4 28-246): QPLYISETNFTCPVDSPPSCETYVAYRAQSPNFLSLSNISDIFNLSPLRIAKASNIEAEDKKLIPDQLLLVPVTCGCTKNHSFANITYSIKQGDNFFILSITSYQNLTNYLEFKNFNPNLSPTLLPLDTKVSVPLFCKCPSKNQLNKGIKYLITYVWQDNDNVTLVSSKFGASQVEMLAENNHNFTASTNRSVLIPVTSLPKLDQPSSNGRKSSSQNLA
Summary of the method: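 Microscale thermophoresis using NHS blue dye-labelled NFP ectodomain (insect cell-expressed) held at a constant 12.5–50 nM. Ligands were S. meliloti succinoglycan (EPS-I) and maltodextrin, each titrated from 0.6 to 20,000 nM. Steady-state binding signal was recorded.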

CERK1 = molecular target: T2, CERK1 (Arabidopsis thaliana, UniProt A8R7E6); test: BLI kinetics of CERK1 ectodomain binding to chitin fragment
T2 sequence (A8R7E6 24-232 limits assumed): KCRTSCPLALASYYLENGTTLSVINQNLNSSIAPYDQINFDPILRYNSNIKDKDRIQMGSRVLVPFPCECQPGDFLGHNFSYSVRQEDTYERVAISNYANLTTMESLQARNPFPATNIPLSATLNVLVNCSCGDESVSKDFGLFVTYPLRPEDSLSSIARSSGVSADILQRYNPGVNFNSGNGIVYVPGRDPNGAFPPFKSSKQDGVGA

NFR5 ectodomain = molecular target: T3, NFR5 ectodomain (Lotus japonicus, UniProt Q70KR1); test: BLI binding of NFR5 ectodomain; settings: analyte 100 to 1.56 µM
T3 sequence (Q70KR1 29-242): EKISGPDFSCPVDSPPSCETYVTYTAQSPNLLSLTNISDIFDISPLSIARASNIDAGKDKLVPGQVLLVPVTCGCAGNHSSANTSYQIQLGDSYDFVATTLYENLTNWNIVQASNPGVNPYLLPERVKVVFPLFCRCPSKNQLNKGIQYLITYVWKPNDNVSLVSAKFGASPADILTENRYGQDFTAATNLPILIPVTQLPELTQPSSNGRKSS

[1] = molecular target: T4, engineered LYS11 (ENG-LYS11) (Lotus japonicus, UniProt D3KTZ8); test: BLI binding of engineered LYS11 ectodomain; settings: ENG-LYS11, analyte 100 to 1.56 µM
T4 sequence (D3KTZ8 28-247): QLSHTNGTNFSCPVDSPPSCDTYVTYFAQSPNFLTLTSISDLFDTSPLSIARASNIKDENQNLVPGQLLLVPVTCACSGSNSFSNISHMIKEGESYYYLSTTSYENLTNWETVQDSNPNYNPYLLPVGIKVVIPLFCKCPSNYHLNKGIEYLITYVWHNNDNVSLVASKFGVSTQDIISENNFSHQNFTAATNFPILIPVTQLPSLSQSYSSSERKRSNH

maltodextrin
binding to NFP (NFP): unable to bind

N[C@H]1[C@H](O[C@H]2[C@H](O)[C@@H](N)[C@H](O[C@H]3[C@H](O)[C@@H](N)[C@H](O[C@H]4[C@H](O)[C@@H](N)[C@H](O[C@H]5[C@H](O)[C@@H](N)C(O)O[C@@H]5CO)O[C@@H]4CO)O[C@@H]3CO)O[C@@H]2CO)O[C@H](CO)[C@@H](O)[C@@H]1O (some centres unmarked) [CO5, chitopentaose]
binding kinetics (CERK1): fast association and dissociation rates
Kd (NFR5 ectodomain): does not bind
Kd [1]: completely lost the ability to bind

S. meliloti succinoglycan [EPS-I]
binding to NFP (NFP): unable to bind
